Measurements from ChEMBL document CHEMBL3272343, “Etodolic acid and related compounds. Chemistry and antiinflammatory actions of some potent di- and trisubstituted 1, 3, 4, 9-tetrahydropyrano[3, 4-b]indole-1-acetic acids” (J Med Chem, 1976).
The source made the active and inactive calls. The calls are words filed in the database; no cut-off is given here.

Key:
Rattus norvegicus [1] = test: Antiinflammatory activity in rat assessed as inhibition of adjuvant-induced arthritis administered for 9 days into foot pad 14 days after adjuvant challenge measured on day 22 by mercury displacement analysis; format: functional
How it was run: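 Oral dosing in groups of six rats with established adjuvant arthritis (Mycobacterium butyricum in mineral oil, injected into left hind foot pad). Treatment ran from day 14 to day 22 (9 po administrations). Injected-paw volume was measured by mercury displacement. A decrease of 0.5 ml or more counted as a therapeutic effect. ED50 was derived by probit analysis of responder counts. Maximum screening dose was 100 mg/kg.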

[2] = Gastrointestinal toxicity in 8 hrs starved po dosed Charles River rat assessed as ulcerogenic effect after 18 hrs; format: organism-based; conditions: in vivo, read-out: UD50
How it was run: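 Acute ulcerogenicity in male Charles River rats (180–200 g), housed in individual cages and starved 8 hr before oral dosing. UD50 was calculated graphically.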

Rattus norvegicus [3] = test: Antiinflammatory activity in rat assessed as inhibition of adjuvant-induced arthritis at 25 mg/kg administered for 9 days into foot pad 14 days after adjuvant challenge measured on day 22 by mercury displacement analysis; format: functional, organism-based; design: dose 25 mg/kg
How it was run: (§1)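 Therapeutic test in groups of six rats with adjuvant arthritis (Mycobacterium butyricum in mineral oil, left hind foot pad). Oral treatment ran from day 14 to day 22 (9 po doses). Injected-paw volume was measured by mercury displacement. Rats whose paw shrank by 0.5 ml or more were scored as showing a therapeutic effect; smaller changes counted as negative.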

[4] = Therapeutic index, ratio of UD50 for 8 hrs starved po dosed Charles River rat to ED50 for rat assessed as inhibition of adjuvant-induced arthritis; format: organism-based; conditions: in vivo, read-out: TI
How it was run: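 Ratio of UD50 to ED50. UD50 came from starved (8 hr) male Charles River rats dosed orally and was calculated graphically. ED50 came from the 9-dose oral adjuvant-arthritis therapeutic test (day 14–22, mercury-displacement paw volume, ≥0.5 ml decrease as responder) and was derived by probit analysis.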

Rattus norvegicus [5] = test: Antiinflammatory activity in po dosed rat assessed as inhibition of carrageenin-induced paw edema; format: functional
Rattus norvegicus [6] = test: Antiinflammatory activity in rat assessed as inhibition of adjuvant-induced arthritis at 50 mg/kg administered for 9 days into foot pad 14 days after adjuvant challenge measured on day 22 by mercury displacement analysis; format: functional, organism-based; design: dose 50 mg/kg; how it was run: as §1
Rattus norvegicus [7] = test: Antiinflammatory activity in rat assessed as inhibition of adjuvant-induced arthritis at 20 mg/kg administered for 9 days into foot pad 14 days after adjuvant challenge measured on day 22 by mercury displacement analysis; format: functional, organism-based; design: dose 20 mg/kg; how it was run: as §1

Row | Structure (SMILES) | ED50 (Rattus norvegicus [1]) [mg/kg] | other results
1 | CCCC1(CC(=O)O)OCCc2c1[nH]c1c(C)cccc21 (centres undefined) | 11.8 | 
2 | CCCCC1C(=O)N(c2ccccc2)N(c2ccccc2)C1=O [PHENYLBUTAZONE] | 5.4 | TD50 at 18 h [2]: 100 mg/kg
3 | CCC1(CC(=O)O)OCCc2c1[nH]c1c(CC(C)C)cccc21 (centres undefined) | 5 | 
4 | CCC1(CC(=O)O)OCCc2c1[nH]c1c(OC)cccc21 (centres undefined) |  | Activity (Rattus norvegicus [3]): inactive
5 | CCC1(CC(=O)O)OCCc2c1[nH]c1c(C3CC3)cccc21 (centres undefined) | 1 | 
6 | CCC1(CC(=O)O)OCCc2c1[nH]c1c(C(C)C)cccc21 (centres undefined) | 1.6 | 
7 | CCC1(CC(=O)O)OCCc2c1[nH]c1c(C)cccc21 (centres undefined) | 4.3 | 
8 | CCc1cccc2c3c([nH]c12)C(CC)(CC(=O)O)OCC3 (centres undefined) [ETODOLAC] | 0.7 | TD50 at 18 h [2]: 60 mg/kg; selectivity ratio [4]: 85
9 | CCC1(CC(=O)O)OCCc2c1[nH]c1c(Cl)c(Cl)ccc21 (centres undefined) | 1.1 | 
10 | CCC1(CC(=O)O)OCCc2c1[nH]c1cc(Cl)ccc21 (centres undefined) | 3.2 | 
11 | CCC1(CC(=O)O)OCCc2c1[nH]c1c(C)c(F)ccc21 (centres undefined) | 0.9 | ED30 (Rattus norvegicus [5]): 37 mg/kg; TD50 at 18 h [2]: 26 mg/kg; selectivity ratio [4]: 29
12 | CCC1(CC(=O)O)OCCc2c1[nH]c1c(C)c(Cl)ccc21 (centres undefined) | 0.6 | ED30 (Rattus norvegicus [5]): 15 mg/kg; TD50 at 18 h [2]: 25 mg/kg; selectivity ratio [4]: 41
13 | CCC1(CC(=O)O)OCCc2c1[nH]c1ccc(Br)cc21 (centres undefined) |  | inhibition (Rattus norvegicus [3]): inactive
14 | CCCC1(CC(=O)O)OCCc2c1[nH]c1ccc(C)cc21 (centres undefined) |  | inhibition (Rattus norvegicus [3]): inactive
15 | CCC(C)c1cccc2c3c([nH]c12)C(CC)(CC(=O)O)OCC3 (centres undefined) | 2.6 | 
16 | CCCC1(CC(=O)O)OCCc2c1[nH]c1c(C)c(Cl)ccc21 (centres undefined) | 3.4 | 
17 | CCC1(CC(=O)O)OCCc2c1[nH]c1ccc(F)cc21 (centres undefined) | 5 | 
18 | CCCC1(CC(=O)O)OCCc2c1[nH]c1cc(OC)ccc21 (centres undefined) |  | inhibition (Rattus norvegicus [3]): inactive
19 | CCC1(CC(=O)O)OCCc2c1[nH]c1c(OC)ccc(OC)c21 (centres undefined) | 100 | 
20 | CCC1(CC(=O)O)OCCc2c1[nH]c1c(C)ccc(C)c21 (centres undefined) | 3.2 | 

Row | Structure (SMILES) | ED50 (Rattus norvegicus [1]) [mg/kg] | other results
21 | CCC1(CC(=O)O)OCCc2c1[nH]c1c(Cl)c(C)ccc21 (centres undefined) | 4.1 | 
22 | CCCc1cccc2c3c([nH]c12)C(CCC)(CC(=O)O)OCC3 (centres undefined) | 6 | 
23 | CCCC1(CC(=O)O)OCCc2c1[nH]c1cc(Cl)ccc21 (centres undefined) | 3.7 | 
24 | CCC1(CC(=O)O)OCCc2c1[nH]c1c(C3CCCCC3)cccc21 (centres undefined) | > 10 | 
25 | CCC1(CC(=O)O)OCCc2c1[nH]c1c(Cl)ccc(Cl)c21 (centres undefined) | 5.5 | 
26 | CCCC1(CC(=O)O)OCCc2c1[nH]c1c(CC)cccc21 (centres undefined) | 7.4 | 
27 | CCCC1(CC(=O)O)OCCc2c1[nH]c1cc(C)ccc21 (centres undefined) |  | inhibition (Rattus norvegicus [6]): inactive
28 | CCC1(CC(=O)O)OCCc2c1[nH]c1c(Cl)cccc21 (centres undefined) | 2.4 | 
29 | CCCc1cccc2c3c([nH]c12)C(CC)(CC(=O)O)OCC3 (centres undefined) | 0.4 | ED30 (Rattus norvegicus [5]): 10 mg/kg; TD50 at 18 h [2]: 20 mg/kg; selectivity ratio [4]: 50
30 | CCC1(CC(=O)O)OCCc2c1[nH]c1cccc(Cl)c21 (centres undefined) | 7 | 
31 | CCC1(CC(=O)O)OCCc2c1[nH]c1c(C(C)(C)C)cccc21 (centres undefined) | 1.9 | 
32 | CCC1(CC(=O)O)OCCc2c1[nH]c1cccc(C)c21 (centres undefined) | 11 | 
33 | CCCCc1cccc2c3c([nH]c12)C(CC)(CC(=O)O)OCC3 (centres undefined) |  | inhibition (Rattus norvegicus [7]): inactive
34 | CCCC1(CC(=O)O)OCCc2c1[nH]c1cccc(Cl)c21 (centres undefined) | > 25 | 
35 | CCC1(CC(=O)O)OCCc2c1[nH]c1cc(C(F)(F)F)ccc21 (centres undefined) | 1.2 | 
36 | COc1ccc2c(c1)c(CC(=O)O)c(C)n2C(=O)c1ccc(Cl)cc1 [INDOMETHACIN] | 0.2 | ED30 (Rattus norvegicus [5]): 1.3 mg/kg; TD50 at 18 h [2]: 6 mg/kg; selectivity ratio [4]: 30
37 | CCC1(CC(=O)O)OCCc2c1[nH]c1c(C3CCCC3)cccc21 (centres undefined) | > 5 | 
38 | CCC1(CC(=O)O)OCCc2c1[nH]c1cc(F)ccc21 (centres undefined) | 3 | 
39 | CCCC1(CC(=O)O)OCCc2c1[nH]c1cccc(C)c21 (centres undefined) | 10 | 
